FGF22 binding: shifts melting point of recombinant human FGF22; Q9HCT0; recombinant FGF22 thermal shift, SYPRO orange fluorescence; percent of sucrose octasulfate shift, DMSO zero; activity (Tm shift, normalised), % at 9.99 µM; 340,000 compounds, 1.5% hits; AID 651658;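 active = mean Tm shift, scaled 0 neutral to 100 positive control, at about 1.3% or above, every replicate too, limit read from the data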
ABCB6 inh MLPCN: human ABCB6 transporter inhibition | K562-ABCB6 porphyrin accumulation, flow cytometry, 1 h; stronger effect = lower value | 360,000 compounds, 0.19% hits | fluorescence ratio to DMSO, % at 10 µM | Q9NP58;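 active = fluorescence ratio to DMSO below 75%, the collection mean minus 3 SD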;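 also: signal is porphyrin accumulated inside mitochondria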
DAGLB inh: blocks human DAGLB lipase activity. Q8NCG7. 340,000 compounds, 0.059% hits. AID 504411. inhibition, % at 5.17 µM. HEK293T DAGLB membrane lysate, EnzChek fluorogenic substrate; in the data active = inhibition above about 34%
Granule exo inh: blocks lytic granule exocytosis; TALL-104 LAMP-1 surface exposure, flow cytometry; cells stimulated with thapsigargin and PMA; inhibition, % at 10 µM; 360,000 compounds, 0.66% hits;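 active = inhibition above about 55%, limit read from the data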
VLA-4 inh: inhibition in a human VLA-4 binding assay; P13612; VLA-4 expressing cells, ligand binding flow cytometry; inhibition, % (about 7 µM as worked out from the volumes in the protocol); 330,000 compounds, 0.2% hits; AID 2557; in the data active = inhibition above about 50%
Target sequence (P13612 whole entry, looked up): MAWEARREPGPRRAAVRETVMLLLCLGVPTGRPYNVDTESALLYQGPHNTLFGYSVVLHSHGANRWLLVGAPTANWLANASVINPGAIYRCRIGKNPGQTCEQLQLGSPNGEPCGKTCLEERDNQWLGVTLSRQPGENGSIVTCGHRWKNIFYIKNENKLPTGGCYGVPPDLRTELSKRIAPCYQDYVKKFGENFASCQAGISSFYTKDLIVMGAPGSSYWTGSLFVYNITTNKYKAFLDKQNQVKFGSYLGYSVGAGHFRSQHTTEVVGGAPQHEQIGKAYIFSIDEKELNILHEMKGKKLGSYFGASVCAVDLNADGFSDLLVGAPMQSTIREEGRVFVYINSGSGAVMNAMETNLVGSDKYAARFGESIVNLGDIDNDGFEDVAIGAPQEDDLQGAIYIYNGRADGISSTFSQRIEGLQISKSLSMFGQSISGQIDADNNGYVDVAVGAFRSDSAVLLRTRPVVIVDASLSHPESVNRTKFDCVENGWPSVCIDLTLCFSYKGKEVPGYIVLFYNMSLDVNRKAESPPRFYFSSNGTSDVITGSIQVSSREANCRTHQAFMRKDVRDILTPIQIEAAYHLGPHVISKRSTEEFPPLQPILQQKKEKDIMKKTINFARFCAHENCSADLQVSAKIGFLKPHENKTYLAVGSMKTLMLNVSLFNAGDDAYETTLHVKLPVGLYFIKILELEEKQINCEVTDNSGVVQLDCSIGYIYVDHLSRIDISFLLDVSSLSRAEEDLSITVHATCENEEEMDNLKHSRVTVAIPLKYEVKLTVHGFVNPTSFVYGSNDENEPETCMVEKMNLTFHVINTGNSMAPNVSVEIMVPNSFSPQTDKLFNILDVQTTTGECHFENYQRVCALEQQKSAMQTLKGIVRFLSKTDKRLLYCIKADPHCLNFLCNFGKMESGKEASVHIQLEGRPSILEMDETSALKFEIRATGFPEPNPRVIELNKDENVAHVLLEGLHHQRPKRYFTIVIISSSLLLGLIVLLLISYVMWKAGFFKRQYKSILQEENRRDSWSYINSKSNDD
MT1-MMP act inh: blocks activation of human MT1-MMP; P50281; HT1080 RFP-PRO-GFP cells, GFP/RFP ratio fluorescence, overnight; percent of plate control window, DMSO zero; GFP/RFP ratio change, % at 20 µM; 360,000 compounds, 0.061% hits; AID 651647;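 active = GFP/RFP ratio change of at least 30% with cell ATP level not reduced by more than half and red fluorescence within 50% of control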
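Material – HT1080 RFP-PRO-GFP cells · Control set – DMSO wells and RFP-L50D-GFP cells · Incubation – overnight cell settling, then overnight compound exposure, 37 °C, 5% CO2 · Compound dosing – single-point 20 µM compound, 1% DMSO · Read-out – GFP/RFP fluorescence ratio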
VLA-4 mod pick: confirmation of allosteric modulators of human VLA-4 integrin; AID 2813; 1,300 compounds, 2% hits; inhibition, % at 6.7 µM; U937 cells, HUTS-21 LIBS mAb binding, flow cytometry; LDV ligand present at threefold Kd; shares compounds with VLA-4 inh; in the data active = inhibition above about 40%
Numbers stand for hits; n = inactive; x = no result given. Shown are actives, neighbours in structure and some others; about 2% of the full set was active somewhere.

SMILES	FGF22 binding	ABCB6 inh MLPCN	DAGLB inh	Granule exo inh	VLA-4 inh	MT1-MMP act inh	VLA-4 mod pick
O=C(Cn1c(=O)oc2ccccc21)N1CCCC1	n	n	n	n	n	n	n
CCOC(=O)Cn1nnnc1CN(Cc1ccccc1)Cc1cc2cc(CC)ccc2[nH]c1=O	n	n	n	n	71	n	n
COC(=O)[C@@H](Cc1ccccc1)NC(=O)Cn1cnc2c(SC)nc(N)nc21	n	n	n	n	n	n	x
O=C(c1cc(-c2ccc(Cl)cc2)n(-c2ccc(Cl)cc2)n1)N1CCOCC1	x	n	n	n	92	n	n
Cc1cccc(N(C)S(=O)(=O)c2ccc3c(c2)C(C)(C)C(=O)N3C)c1	n	n	n	n	n	n	n
Cc1cc(=O)oc2c3c(cc(OCC(=O)N[C@@H](Cc4ccccc4)C(=O)O)c12)OC(C)(C)CC3	n	n	n	n	50	n	n
CCn1nnnc1SCC(=O)Nc1sc(C)c(C)c1C#N	x	n	n	n	94	n	n
O=C(O)Cc1ccc(NS(=O)(=O)c2ccccc2Cl)cc1	n	n	x	n	n	n	n
COc1cccc(OCC(O)CN2CCC(CN3C(=O)c4cccc5cccc(c45)C3=O)CC2)c1 (stereo not given)	n	n	n	n	n	n	x
CCOc1ccc(NC(=O)Cn2c(=O)oc3cc(Cl)ccc32)cc1	n	n	n	n	n	n	n
CCOc1ccc(OCC)c(NC(=O)CN(c2ccc(C)cc2)S(=O)(=O)c2c(C)noc2C)c1	x	n	n	n	n	n	x
CCCNC(=O)N(C)C[C@@H]1Oc2ncc(Br)cc2C(=O)N([C@@H](C)CO)C[C@@H]1C	n	x	x	x	x	x	x
CCOc1c(OC)cccc1C1CC(=O)Nc2cc3c(cc21)OCCO3 (stereo not given)	n	n	n	n	n	n	n
CCCNC(=O)Nc1ccc2c(c1)C(=O)N(C)[C@H]1CC[C@H](CC(=O)NCc3ccccc3)O[C@H]1CO2	n	x	x	x	x	x	x
COc1ccc(NC(=S)N2CCCC(c3nc4ccc(C)cc4[nH]3)C2)c(OC)c1 (stereo not given)	n	n	n	n	54	n	n
Cc1ccc(NC(=O)CN2C(=O)S/C(=C/c3ccc(O)c([N+](=O)[O-])c3)C2=O)cc1C	n	n	n	n	x	n	x
O=C(NCc1cccc(F)c1)c1ccc2nc(N3CCOCC3)sc2c1	n	n	n	n	n	n	n
COc1ccc(/C=C(\C#N)C(=O)OCC(=O)Nc2c(C)cccc2C)cc1	n	n	n	n	n	n	x
CCn1c(O)c(/C=C2\C=Nc3ccccc32)sc1=O	n	n	n	n	n	n	n
COc1cccc(CNS(=O)(=O)c2ccc3c(c2)C(C)(C)C(=O)N3C)c1	x	n	n	n	n	n	n
Cc1cc(=O)oc2c3c(cc(OCC(=O)NC(Cc4ccc(Cl)cc4)C(=O)O)c12)OC(C)(C)CC3 (stereo not given)	n	n	n	n	n	n	n
COc1ccc(S(=O)(=O)NC(Cc2ccccc2)C(=O)O)cc1 (stereo not given)	n	n	n	n	n	n	x
COc1ccccc1C#Cc1cnc2c(c1)C(=O)N([C@H](C)CO)C[C@@H](C)[C@H](CN(C)C(=O)CN(C)C)O2	n	x	x	x	x	x	x
CN(C)c1ccc(C(=O)OCC(=O)Nc2ccc(S(N)(=O)=O)cc2)cc1	x	n	n	n	n	n	n
CN(CC(=O)Nc1ccc(N2CCOCC2)cc1)C(=O)CCNC(=O)c1ccc(Br)cc1	n	n	n	n	49.9	n	n
SMILES	FGF22 binding	ABCB6 inh MLPCN	DAGLB inh	Granule exo inh	VLA-4 inh	MT1-MMP act inh	VLA-4 mod pick
COc1cc2sc(-c3ccccc3OC)c(-c3ccc(OCCN4CCCCC4)cc3)c2cc1OC	n	n	n	n	n	n	n
COc1ccccc1-c1sc2cc3c(cc2c1-c1ccc(OCCN2CCCCC2)cc1)OCO3	n	n	n	n	n	n	n
C[C@@H]1CN([C@H](C)CO)C(=O)c2cccc(NC(=O)CCCCCC(=O)Nc3ccccc3N)c2O[C@@H]1CN(C)C(=O)Nc1ccc2c(c1)OCO2	n	x	x	x	x	x	x
O=C(CC1SCCNC1=O)Nc1ccccc1Cl (stereo not given)	n	n	n	n	59	n	n
CCCCC(NC(=O)COc1cc2c(c3oc(=O)cc(C)c13)CCC(C)(C)O2)C(=O)O (stereo not given)	n	n	n	n	n	n	x
CC=Cc1ccc2n(c1=O)C[C@@H]1[C@@H](CO)[C@H](C(=O)N[C@@H](C)c3ccccc3)[C@H]2N1Cc1cccnc1 (mixture of isomers)	n	x	x	x	x	x	x
CN1[C@@H]2Cn3c(ccc(-c4cccc(F)c4)c3=O)[C@H]1[C@@H](C(=O)N1CCCCC1)[C@@H]2CO	n	x	x	x	x	x	x

Screening data (PubChem)
